Data reported in publication PMC12215967 (Scientific Reports, 2025).
Entries after “also recorded” stand apart in the source; their conditions may differ.

How the values were obtained:
[1] = system: HT-1080 transplanted tumors (CD13 positive expression); assay: T1WI MRI of HT-1080 tumor-bearing mice, T/NT ratio; format: in vivo, human fibrosarcoma in BALB/c nude mice
[2] = proton relaxivity measurement; format: physicochemical; details: 128 MHz, 298 K
[3] = system: HT-29 transplanted tumors (CD13 negative expression); assay: T1WI MRI of HT-29 tumor-bearing mice, T/NT ratio; format: in vivo, human colorectal adenocarcinoma in BALB/c nude mice
[4] = system: HT-1080 transplanted tumors; assay: tumor size on transverse MRI, HT-1080; format: in vivo, human fibrosarcoma in BALB/c nude mice
Procedure, shortened: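 8-week BALB/c nude mice (~25 g, SPF) bore right-axillary HT-1080 xenografts from 5 × 10^6 cells. At ~1 cm, mice got Gd-labeled probe (200 µg i.p.) and 3.0T T1WI MRI with a small-animal coil (TR 200 ms, TE 2.46 ms, 3 mm slices). Test compound was then given at 0.5 mg/kg/day i.p. for 7 days, with repeat MRI on day 8. Groups were compared by one-way ANOVA.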

[5] = system: HT-29 transplanted tumors; assay: tumor size on transverse MRI, HT-29; format: in vivo, human colorectal adenocarcinoma in BALB/c nude mice
APN/CD13 = assay: immunohistochemistry of APN/CD13 expression in HT-1080 transplanted tumors; format: in vivo, human fibrosarcoma in BALB/c nude mice; details: ubenimex 0.5 mg/kg/day i.p., one week / 7 days
Procedure, shortened: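 HT-1080 cells, grown in DMEM with 10% FBS at 37 °C and 5% CO2, were inoculated at 5 × 10^6 cells into the right axilla of 8-week BALB/c nude mice. Tumors reached about 1 cm. Test compound was given at 0.5 mg/kg/day i.p. for 7 days. After the day-8 MRI, tumors were harvested, formaldehyde-fixed for 48 h, paraffin-embedded, cut at 5 μm and immunostained for APN/CD13.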

CD13 receptor = CD13 receptor (Homo sapiens, UniProt P15144); assay: competitive cell binding assay; details: HT-1080 cells, 0.01 to 60.00 µM
Sequence of CD13 receptor (P15144 whole entry): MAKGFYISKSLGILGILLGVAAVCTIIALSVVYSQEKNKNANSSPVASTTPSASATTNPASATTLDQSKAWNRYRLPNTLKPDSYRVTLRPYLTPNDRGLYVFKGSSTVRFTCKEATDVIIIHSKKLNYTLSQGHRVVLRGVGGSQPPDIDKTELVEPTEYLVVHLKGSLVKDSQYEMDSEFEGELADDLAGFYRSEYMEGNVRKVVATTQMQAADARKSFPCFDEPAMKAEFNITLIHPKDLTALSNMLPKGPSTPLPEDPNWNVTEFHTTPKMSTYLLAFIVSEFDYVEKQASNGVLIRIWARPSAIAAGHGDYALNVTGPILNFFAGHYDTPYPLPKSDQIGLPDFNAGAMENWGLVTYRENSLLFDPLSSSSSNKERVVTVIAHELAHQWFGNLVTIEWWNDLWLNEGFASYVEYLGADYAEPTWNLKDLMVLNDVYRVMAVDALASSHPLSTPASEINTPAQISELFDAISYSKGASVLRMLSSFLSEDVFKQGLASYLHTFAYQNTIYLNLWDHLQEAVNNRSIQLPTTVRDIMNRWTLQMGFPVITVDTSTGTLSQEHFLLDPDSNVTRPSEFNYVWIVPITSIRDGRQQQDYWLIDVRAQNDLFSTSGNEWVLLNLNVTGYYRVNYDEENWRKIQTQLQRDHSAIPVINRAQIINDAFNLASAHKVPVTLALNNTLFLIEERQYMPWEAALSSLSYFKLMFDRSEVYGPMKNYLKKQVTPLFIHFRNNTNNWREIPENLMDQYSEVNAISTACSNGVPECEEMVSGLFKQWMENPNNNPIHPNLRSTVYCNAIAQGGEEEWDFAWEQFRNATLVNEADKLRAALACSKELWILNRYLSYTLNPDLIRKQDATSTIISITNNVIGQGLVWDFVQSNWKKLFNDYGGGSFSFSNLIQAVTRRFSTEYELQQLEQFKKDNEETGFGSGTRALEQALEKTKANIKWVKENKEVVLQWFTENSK

## O=C([O-])CN1CCN(CC(=O)[O-])CCN(CC(=O)O)CCN(CC(=O)[O-])CC1.[Gd+3] [Gd-DOTA]
[1]; Gd-DOTA, 1 h post-injection
  T/NT of HT-1080 xenografts (treated or untreated) compared with HT-29 xenografts: no significant difference in T/NT values
[1]; HT-1080 xenograft, intraperitoneal injection, before treatment
  tumor signal intensity on T1WI: high signal intensity
[1]; HT-1080 xenografts, i.p. injection, T/NT value-time curve
  time of peak T/NT value post-injection: 1 h
[2]
  proton relaxivity R1: 4.0 mM^− 1S^− 1
[3]; HT-29 xenograft, intraperitoneal injection, before treatment
  tumor signal intensity on T1WI: high signal intensity
[3]; HT-29 xenografts, i.p. injection, T/NT value-time curve
  time of peak T/NT value post-injection: 1 h

## CC(C)C[C@H](NC(=O)[C@@H](O)[C@H](N)Cc1ccccc1)C(=O)O [ubenimex]
[1]; ubenimex 0.5 mg/kg/day i.p., 7 days, MRI on the 8th day
  change in T/NT ratio after treatment: decreased significantly
[4]; 7 days of ubenimex treatment
  change of tumor size (sum of long and short diameters): not changing significantly
[4]; HT-1080, n = 5, before ubenimex, P = 0.39 before vs after
  sum of the long and short diameters of the tumor, before treatment: 3.1 ± 0.1 cm
[5]; HT-29, after one week, P = 0.001 vs before
  sum of the long and short diameters of the tumor, after one week: 3.5 ± 0.2 cm
[5]; HT-29, before, P = 0.001 vs after one week
  sum of the long and short diameters of the tumor, before: 2.9 ± 0.1 cm
APN/CD13
  expression of APN/CD13 in HT-1080 grafts after treatment: decreased significantly; also recorded: markedly reduced

## DOTA-G3CNGRC
CD13 receptor
  inhibition of 99mTc-DOTA-G3CNGRC binding to the CD13 receptor: inhibited by DOTA-G3CNGRC in a dose-dependent manner
